Source: PubChem
Hits are enriched below; roughly 2.1% of the tested compounds scored in any of these assays.
H9c2 protect = myocardial damage modulation in H9c2 cells | H9c2 cardiomyocytes, H2O2 injury protection, ATPLite, 2 h | protection from H2O2 cell death, % at 20 µM | 0.63% of 360,000 active | AID 588492;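 active = compounds giving at least 50% protection of heart cells from peroxide-induced death in the single-dose screen, raw or plate-pattern-corrected value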;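 also: 0% = DMSO wells with peroxide and 100% = DMSO wells without peroxide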
CRFBP-R2 agonist = CRF-BP/CRF-R2 complex agonism; 0.46% of 350,000 active; activation, % at 13.2 µM; HEK293 CRF-R2/CRF-BP, calcium dye fluorescence (FLIPR); percent of saturating CRF peptide response;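 active = activation of at least 50%, plus an integration ratio under a set limit after plate pattern correction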;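 also: plate controls were neutral control wells without compound for no effect and CRF at EC100 for full effect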
CRFR2-BP antag = antagonists of CRF-binding protein/CRF-R2 receptor complex; HEK293 CRF-R2/CRF-BP, CRF-induced calcium fluorescence; inhibition, % at 11.8 µM; 0.59% of 350,000 active; AID 588475;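 active = inhibition of the ligand-induced calcium signal above about 50% at the single tested concentration, limit read from the data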
UCH37 DUB inh = human UCH37 deubiquitinating enzyme inhibition. Q9Y5K5. purified proteasome/UCH37, Ub-AMC cleavage fluorescence. inhibition, % (test concentration not listed). 0.33% of 330,000 active;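 active = mean inhibition over replicate wells above about 20%, limit read from the data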;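 also: 0% = compound-free wells with enzyme and 100% = wells lacking proteasome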
Target sequence (Q9Y5K5 whole entry, looked up): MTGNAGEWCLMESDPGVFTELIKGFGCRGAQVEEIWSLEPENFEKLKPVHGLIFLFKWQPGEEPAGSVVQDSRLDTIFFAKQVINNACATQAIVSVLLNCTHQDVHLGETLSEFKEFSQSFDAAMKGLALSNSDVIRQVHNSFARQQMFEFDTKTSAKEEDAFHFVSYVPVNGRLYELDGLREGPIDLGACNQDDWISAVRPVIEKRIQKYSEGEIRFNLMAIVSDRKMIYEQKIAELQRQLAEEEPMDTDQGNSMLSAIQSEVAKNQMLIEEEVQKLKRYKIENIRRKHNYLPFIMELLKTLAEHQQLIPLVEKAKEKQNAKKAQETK
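Signal – fluorescence, ex 355 nm, em 460 nm · System – Proteasome-bound UCH37 · Input – 0.15 nM proteasome as dispensed · Timing – 30 min preincubation with enzyme, 25 min cleavage at room temperature · Read-out basis – percent inhibition of cleavage signal versus uninhibited and no-proteasome wells · Medium – Tris-HCl pH 7.4 with ATP-MgCl2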
iPSC survival up = hiPSC single-cell survival enhancement | ATPlite luminescence; 100% = ROCK inhibitor wells, 0% = DMSO | survival enhancement, % at 20 µM | 0.044% of 360,000 active | AID 602274; in the data active = survival enhancement above about 18%;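 also: cells exposed to compounds for 16 hours before the ATP read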
MIN6 prolif-1 = MIN6 beta-cell proliferation induction. MIN6 cells proliferation, ATPlite luminescence, 48 h; cells starved in 0.2% serum; 100% = growth in 10% serum. proliferation, % at 10 µM. 0.29% of 330,000 active;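 active = compounds whose signal lies at least 3.5 SD above the mean of all wells on their plate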;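 also: 0% = DMSO-treated cells in low-serum medium and 100% = 10% serum control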
MIN6 prolif-2 = confirmation of inducers of beta-cell replication in MIN6 cells. proliferation increase, % at 50 µM. 920 tested, under 10 active. MIN6 beta-cell proliferation, ATPlite luminescence, 48 h; cells kept in 0.2% serum; scaled between 0.2% and 10% serum. shares compounds with MIN6 prolif-1. AID 463095;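 active = proliferation increase above 40% at any of the four tested concentrations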
Active calls of the source: *.

For Brc1nnc2n1-c1ccccc1Sc1ccccc1-2 the results were H9c2 protect 8, CRFBP-R2 agonist -1, CRFR2-BP antag 7, UCH37 DUB inh 0, iPSC survival up 3, MIN6 prolif-1 5.6* and MIN6 prolif-2 -6.
For CC1(c2ccc3c(c2)OCO3)NC(=O)N(CC(=O)Nc2ccccc2[N+](=O)[O-])C1=O (stereo not drawn) the results were H9c2 protect 1, CRFBP-R2 agonist 2, CRFR2-BP antag -24, iPSC survival up 0, MIN6 prolif-1 14* and MIN6 prolif-2 0.
`CCC(=O)NCCC(c1ccco1)c1ccccc1OC` (stereo not drawn) gave H9c2 protect 4, CRFBP-R2 agonist 1, CRFR2-BP antag -17, UCH37 DUB inh -1, iPSC survival up -2 and MIN6 prolif-1 -2.
For Cc1cc2nc(-c3ccncc3)cc(C(F)(F)F)n2n1 the results were H9c2 protect 1, CRFBP-R2 agonist -3, CRFR2-BP antag -16, iPSC survival up 1, MIN6 prolif-1 9.3* and MIN6 prolif-2 4.
For CN1CCN(CC(C)(C)NS(=O)(=O)c2ccccc2)CC1 the results were H9c2 protect -2, CRFBP-R2 agonist -2, CRFR2-BP antag -3, UCH37 DUB inh 0, iPSC survival up 1 and MIN6 prolif-1 0.
Screening CSc1ccccc1NC(=O)CN(Cc1ccc(Cl)cc1)S(C)(=O)=O returned H9c2 protect 1, CRFBP-R2 agonist 0, CRFR2-BP antag 5, UCH37 DUB inh 4, iPSC survival up 0, MIN6 prolif-1 5.0* and MIN6 prolif-2 -6.
Cc1ccc(NC(=O)COC(=O)CN2C(=O)NC3(CCCC3)C2=O)cc1Cl was read as H9c2 protect -5, CRFBP-R2 agonist 1, CRFR2-BP antag 3, UCH37 DUB inh 5, iPSC survival up 0 and MIN6 prolif-1 -1.
For O=[N+]([O-])c1cn(-c2nc(-c3ccco3)cc(C(F)(F)F)n2)cn1 the results were H9c2 protect 0, CRFBP-R2 agonist -1, CRFR2-BP antag 8, UCH37 DUB inh 2, iPSC survival up 2, MIN6 prolif-1 7.7* and MIN6 prolif-2 0.
Screening CCOC(=O)c1ccccc1OCc1cc(/C=N/n2cncn2)ccc1OC returned H9c2 protect 35, CRFBP-R2 agonist 0, CRFR2-BP antag 6, iPSC survival up 0, MIN6 prolif-1 7.8* and MIN6 prolif-2 2.
`COC(=O)c1nn(-c2ccccc2)c(Sc2ccc(OC)cc2)c1/C=N/O` gave H9c2 protect -10, CRFBP-R2 agonist 0, CRFR2-BP antag 11, iPSC survival up 9, MIN6 prolif-1 6.5* and MIN6 prolif-2 -4.
Screening Cc1ccc(S(=O)(=O)N(C)C)cc1NC(=O)COC(=O)c1n[nH]c(=O)c2ccccc12 returned H9c2 protect 11, CRFBP-R2 agonist 2, CRFR2-BP antag -1, UCH37 DUB inh 1, iPSC survival up 0, MIN6 prolif-1 11* and MIN6 prolif-2 1.
Screening Cc1cc(C(=O)OCC(=O)NCCN2C(=O)CSC2=O)ccc1[N+](=O)[O-] returned H9c2 protect -4, CRFBP-R2 agonist 0, CRFR2-BP antag 14, UCH37 DUB inh 2, iPSC survival up -2, MIN6 prolif-1 9.7* and MIN6 prolif-2 3.
Screening NC(=O)Cn1cc(C=NNS(=O)(=O)c2ccccc2)c2ccccc21 returned UCH37 DUB inh 2.
CCCn1c(-c2nonc2N)nc2ccccc21 was read as H9c2 protect -3, CRFBP-R2 agonist -5, CRFR2-BP antag -39, UCH37 DUB inh 1, iPSC survival up 8, MIN6 prolif-1 9.0* and MIN6 prolif-2 -1.
`CNC(=S)NN=Cc1c(C)nn(-c2cccc(Cl)c2)c1Cl` gave UCH37 DUB inh 3.
Cc1cc(C)nc(N=C(N)N2CCc3ccccc32)n1 was read as UCH37 DUB inh 4.
